In ChEMBL document CHEMBL1127344, “Tridentate ligands containing the SNS donor atom set as a novel backbone for the development of technetium brain-imaging agents” (J Med Chem, 1994):

Columns and labels:
Rattus norvegicus [1] = species on record: Rattus norvegicus; test: Tested for biodistribution of compound at 60 min in rat liver; type: ADME, organism-based; conditions: in vivo, 1 h
Mus musculus [2] = species on record: Mus musculus; test: Tested for biodistribution of compound at 10 min in mice intestine; type: ADME, organism-based; conditions: in vivo
In short: (§1)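 Male Swiss albino mice, at least five per group, received 0.1 mL (2-3 μCi) of HPLC-purified 99mTc complex reconstituted in 50% methanol by tail vein. They were killed by cardiectomy under light ether anesthesia at set times (1-60 min pi). Organs were weighed and γ-counted against a 1% injected-dose standard to give % dose/organ. Blood and muscle were taken as 7% and 43% of body weight.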

Rattus norvegicus [3] = species on record: Rattus norvegicus; test: Tested for biodistribution of compound at 60 min in rat lungs; type: ADME, organism-based, Lung; conditions: in vivo, 1 h
Mus musculus [4] = species on record: Mus musculus; test: Tested for biodistribution of compound at 30 min in mice brain; type: ADME, organism-based; conditions: in vivo, 0.5 h; in short: as §1
Mus musculus [5] = species on record: Mus musculus; test: Tested for biodistribution of compound at 1 min in mice blood; type: ADME, organism-based; conditions: in vivo; in short: as §1
Rattus norvegicus [6] = species on record: Rattus norvegicus; test: Tested for biodistribution of compound at 30 min in rat lungs; type: ADME, organism-based, Lung; conditions: in vivo, 0.5 h
Mus musculus [7] = species on record: Mus musculus; test: Tested for biodistribution of compound at 10 min in mice blood; type: ADME, organism-based; conditions: in vivo; in short: as §1
Rattus norvegicus [8] = species on record: Rattus norvegicus; test: Tested for biodistribution of compound at 30 min in rat liver; type: ADME, organism-based; conditions: in vivo, 0.5 h
Mus musculus [9] = species on record: Mus musculus; test: Tested for biodistribution of compound at 60 min in mice lungs; type: ADME, organism-based, Lung; conditions: in vivo, 1 h
In short: (§2)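 Male Swiss albino mice, at least five per group, received HPLC-purified 99mTc complex by tail vein. The complex was reconstituted in 50% methanol (0.1 mL, 2-3 μCi). Mice were killed by cardiectomy under light ether at 1-60 min pi. Organs were weighed and γ-counted against a 1% injected-dose standard to give % dose/organ. Blood and muscle were taken as 7% and 43% of body weight.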

Rattus norvegicus [10] = species on record: Rattus norvegicus; test: Tested for biodistribution of compound at 30 min in rat kidney; type: ADME, organism-based; conditions: in vivo, 0.5 h
In short: (§3)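 Wistar rats under ether anesthesia were dosed through the femoral vein with 0.1 mL of 99mTc complex (3-6 μCi) and dissected 5-60 min pi. Tissue radioactivity was γ-counted against a 1% injected-dose standard and expressed as % dose/organ. Blood and muscle were calculated from sample weight assuming 7% and 43% of body weight.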

Mus musculus [11] = species on record: Mus musculus; test: Tested for biodistribution of compound at 30 min in mice lungs; type: ADME, organism-based, Lung; conditions: in vivo, 0.5 h; in short: as §1
Rattus norvegicus [12] = species on record: Rattus norvegicus; test: Tested for biodistribution of compound at 30 min in rat blood; type: ADME, organism-based; conditions: in vivo, 0.5 h; in short: as §3
Rattus norvegicus [13] = species on record: Rattus norvegicus; test: Tested for biodistribution of compound at 10 min in rat lungs; type: ADME, organism-based, Lung; conditions: in vivo; in short: as §3
Rattus norvegicus [14] = species on record: Rattus norvegicus; test: Tested for biodistribution of compound at 60 min in rat spleen; type: ADME, organism-based; conditions: in vivo, 1 h
Mus musculus [15] = species on record: Mus musculus; test: Tested for biodistribution of compound at 10 min in mice brain; type: ADME, organism-based; conditions: in vivo; in short: as §1
Rattus norvegicus [16] = species on record: Rattus norvegicus; test: Tested for biodistribution of compound at 10 min in rat kidney; type: ADME, organism-based; conditions: in vivo; in short: as §3
Mus musculus [17] = species on record: Mus musculus; test: Tested for biodistribution of compound at 5 min in mice lungs; type: ADME, organism-based, Lung; conditions: in vivo; in short: as §2
Rattus norvegicus [18] = species on record: Rattus norvegicus; test: Tested for biodistribution of compound at 5 min in rat lungs; type: ADME, organism-based, Lung; conditions: in vivo
Rattus norvegicus [19] = species on record: Rattus norvegicus; test: Tested for biodistribution of compound at 10 min in rat spleen; type: ADME, organism-based; conditions: in vivo; in short: as §3
Rattus norvegicus [20] = species on record: Rattus norvegicus; test: Tested for biodistribution of compound at 5 min in rat l intestine; type: ADME, organism-based; conditions: in vivo
Rattus norvegicus [21] = species on record: Rattus norvegicus; test: Tested for biodistribution of compound at 5 min in rat kidney; type: ADME, organism-based; conditions: in vivo
Mus musculus [22] = species on record: Mus musculus; test: Tested for biodistribution of compound at 60 min in mice heart; type: ADME, organism-based; conditions: in vivo, 1 h; in short: as §2
Rattus norvegicus [23] = species on record: Rattus norvegicus; test: Tested for biodistribution of compound at 60 min in rat kidney; type: ADME, organism-based; conditions: in vivo, 1 h
Mus musculus [24] = species on record: Mus musculus; test: Tested for biodistribution of compound at 10 min in mice kidney; type: ADME, organism-based; conditions: in vivo; in short: as §1
Rattus norvegicus [25] = species on record: Rattus norvegicus; test: Tested for biodistribution of compound at 30 min in rat l intestine; type: ADME, organism-based; conditions: in vivo, 0.5 h; in short: as §3
Mus musculus [26] = species on record: Mus musculus; test: Tested for biodistribution of compound at 60 min in mice intestine; type: ADME, organism-based; conditions: in vivo, 1 h; in short: as §2
Rattus norvegicus [27] = species on record: Rattus norvegicus; test: Tested for biodistribution of compound at 5 min in rat muscle; type: ADME, organism-based, Muscle tissue; conditions: in vivo
Rattus norvegicus [28] = species on record: Rattus norvegicus; test: Tested for biodistribution of compound at 10 min in rat stomach; type: ADME, organism-based; conditions: in vivo; in short: as §3

“[4-methoxythio)phenolato][N,N-bis(2-mercaptoethyl)-N',N'-diethylethylenediamine] oxotechnetium” showed a Dose/organ (Rattus norvegicus [1]) of 35.74%, a Dose/organ (Mus musculus [2]) of 9.61% and a Dose/organ (Rattus norvegicus [3]) of 1.14%. For the same substance, the Dose/organ (Mus musculus [4]) was 1.71%, the Dose/organ (Mus musculus [5]) was 5.24% and the Dose/organ (Rattus norvegicus [6]) was 2.08%. The Dose/organ (Mus musculus [7]) was 1.53%, the Dose/organ (Rattus norvegicus [8]) was 29.63% and the Dose/organ (Mus musculus [9]) was 1.79%. It also gave a Dose/organ (Rattus norvegicus [10]) of 6.33%, a Dose/organ (Mus musculus [11]) of 3.09% and a Dose/organ (Rattus norvegicus [12]) of 7.47%. For the same substance, the Dose/organ (Rattus norvegicus [13]) was 7.78%, the Dose/organ (Rattus norvegicus [14]) was 0.46% and the Dose/organ (Mus musculus [15]) was 2.47%. It also gave a Dose/organ (Rattus norvegicus [16]) of 4.26%, a Dose/organ (Mus musculus [17]) of 15.37% and a Dose/organ (Rattus norvegicus [18]) of 9.38%. The Dose/organ (Rattus norvegicus [19]) was 0.77%, the Dose/organ (Rattus norvegicus [20]) was 2.64% and the Dose/organ (Rattus norvegicus [21]) was 3.22%. The Dose/organ (Mus musculus [22]) was 0.12%, the Dose/organ (Rattus norvegicus [23]) was 8.73% and the Dose/organ (Mus musculus [24]) was 3.18%. The Dose/organ (Rattus norvegicus [25]) was 1.27%, the Dose/organ (Mus musculus [26]) was 33.7% and the Dose/organ (Rattus norvegicus [27]) was 28.6%. The Dose/organ (Rattus norvegicus [28]) was 2.37%.
